Active and inactive are the calls of the source. No cut-off for these calls is given here.

Series [1] relates to MDA-MB-231. The experiment in a line: Antiproliferative activity against human MDA-MB-231 cells after 72 hrs by MTT assay. As to conditions: MDA-MB-231, 72 h. The series is classed as functional, cell-based. (In general: Tetrazolium assays rely on reduction of a dye to a coloured formazan, in cell work by metabolically active cells.)
For series [2], the target named is T1, Vascular endothelial growth factor receptor 2 (Homo sapiens, UniProt P35968). The experiment in a line: Inhibition of VEGFR-2 (unknown origin) at 0.2 uM after 40 mins by kinase-Glo assay relative to control. An outline of the steps:
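VEGFR-2 tested at a single 200 nM concentration in a Kinase-Glo assay. Compound, kinase, substrate and ATP incubated 40 min at room temperature, then Kinase-Glo reagent added for 15 min and luminescence read. Inhibition rate reported. Replicates n ≥ 2.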
A general note: Kinase-Glo reads ATP consumption through a luciferase reaction.

The test system of series [3] is HT-29. The series is described as follows: Antiproliferative activity against human HT-29 cells after 72 hrs by MTT assay. It is filed as functional, cell-based. As to conditions: HT-29, 72 h.
The target of series [4] is T1, Vascular endothelial growth factor receptor 2. The experiment in a line: Inhibition of VEGF-stimulated VEGFR2 phosphorylation in human HUVEC cells at 100 nM preincubated for 2 hrs followed by VEGF stimulation by Western blot analysis. The series is classed as cell-based. An outline of the steps: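 HUVECs pretreated 2 h with compound or DMSO, then stimulated with VEGF (50 ng/ml). Cells lysed in ice-cold RIPA and protein measured by BCA. Lysates run on SDS-PAGE and immunoblotted for phospho-VEGFR-2, with total VEGFR-2 as loading control. Detection by ECL.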
A general note: A western blot detects proteins with antibodies after separation by electrophoresis.

The target of series [5] is Vascular endothelial growth factor receptor 3 (Homo sapiens, UniProt P35916). The experiment in a line: Inhibition of VEGFR-3 (unknown origin) after 40 mins by kinase-Glo assay.
In series [6] the test system is K562. The experiment in a line: Antiproliferative activity against human K562 cells after 72 hrs by MTT assay. The series is classed as functional, cell-based. As to conditions: K562, 72 h.
The nature of series [7]: Clearance in Sprague-Dawley rat at 2 mg/kg, iv by LC-MS/MS analysis. It is filed as ADME, organism-based. As to conditions: in vivo. An outline of the steps: (§1)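 Sprague–Dawley rats (N = 6) dosed with the hydrochloride salt, 2 mg/kg IV or 10 mg/kg PO. Jugular vein blood drawn at set time points and kept on ice. Plasma separated by centrifugation, stored at -80 °C, and quantified by LC-MS/MS.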

Series [8] has as its system HEL. The series is described as follows: Antiproliferative activity against human HEL cells after 72 hrs by MTT assay. It is filed as functional, cell-based.
Series [9] deals with Histone deacetylase. The series is classed as protein assay, Homo sapiens.
For series [10], the target named is Platelet-derived growth factor receptor beta (Homo sapiens, UniProt P09619). The series is described as follows: Inhibition of PDGFRbeta (unknown origin) after 40 mins by kinase-Glo assay. An outline of the steps: (§2)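 Kinase-Glo luminescent assay run by a contract lab. Compound, kinase, substrate and ATP diluted in kinase buffer and incubated 40 min at room temperature. IC50 obtained by nonlinear regression of normalized dose–response.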

A short description of series [11]: MRT (0 to t) in Sprague-Dawley rat at 2 mg/kg, iv by LC-MS/MS analysis. It is filed as ADME, organism-based. The following applies: in vivo. An outline of the steps:
as §1

Series [12] has as its target Mast/stem cell growth factor receptor Kit (Homo sapiens, UniProt P10721). The experiment in a line: Inhibition of C-kit (unknown origin) after 40 mins by kinase-Glo assay. An outline of the steps:
as §2

T1 sequence (P35968 whole entry): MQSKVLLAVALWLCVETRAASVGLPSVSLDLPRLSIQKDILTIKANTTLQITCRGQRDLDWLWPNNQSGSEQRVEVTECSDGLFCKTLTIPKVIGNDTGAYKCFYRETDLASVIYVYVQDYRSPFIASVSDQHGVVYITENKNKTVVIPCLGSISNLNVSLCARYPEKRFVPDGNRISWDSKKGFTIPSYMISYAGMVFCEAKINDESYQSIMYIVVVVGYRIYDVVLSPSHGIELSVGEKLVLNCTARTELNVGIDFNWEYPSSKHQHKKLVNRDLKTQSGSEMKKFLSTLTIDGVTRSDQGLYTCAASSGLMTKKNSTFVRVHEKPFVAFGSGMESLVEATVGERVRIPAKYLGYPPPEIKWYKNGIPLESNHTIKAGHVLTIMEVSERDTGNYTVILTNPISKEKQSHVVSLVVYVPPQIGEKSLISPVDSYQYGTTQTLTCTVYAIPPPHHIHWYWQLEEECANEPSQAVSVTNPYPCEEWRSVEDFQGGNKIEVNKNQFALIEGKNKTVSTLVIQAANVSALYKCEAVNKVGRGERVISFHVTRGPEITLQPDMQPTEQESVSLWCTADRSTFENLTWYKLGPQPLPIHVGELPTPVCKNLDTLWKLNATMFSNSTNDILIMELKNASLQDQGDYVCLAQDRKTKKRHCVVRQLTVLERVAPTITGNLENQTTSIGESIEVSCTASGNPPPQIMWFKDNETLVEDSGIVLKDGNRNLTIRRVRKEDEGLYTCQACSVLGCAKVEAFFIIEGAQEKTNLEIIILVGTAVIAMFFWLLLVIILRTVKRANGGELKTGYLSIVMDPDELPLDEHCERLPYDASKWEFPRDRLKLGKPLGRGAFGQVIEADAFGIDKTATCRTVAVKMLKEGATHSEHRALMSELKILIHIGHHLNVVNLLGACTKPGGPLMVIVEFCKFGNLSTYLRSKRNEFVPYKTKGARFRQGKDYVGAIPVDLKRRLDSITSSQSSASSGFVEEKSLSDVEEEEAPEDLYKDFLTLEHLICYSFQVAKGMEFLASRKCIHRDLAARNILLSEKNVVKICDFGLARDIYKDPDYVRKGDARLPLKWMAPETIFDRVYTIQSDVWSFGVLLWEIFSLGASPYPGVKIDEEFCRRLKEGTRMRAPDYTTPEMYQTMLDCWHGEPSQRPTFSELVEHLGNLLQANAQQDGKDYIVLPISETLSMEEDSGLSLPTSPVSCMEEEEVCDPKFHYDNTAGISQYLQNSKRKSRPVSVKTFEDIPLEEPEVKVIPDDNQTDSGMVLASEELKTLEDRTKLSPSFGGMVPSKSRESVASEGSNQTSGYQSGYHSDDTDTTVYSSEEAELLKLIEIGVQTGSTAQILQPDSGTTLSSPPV
Chain of Mast/stem cell growth factor receptor Kit (P10721 whole entry): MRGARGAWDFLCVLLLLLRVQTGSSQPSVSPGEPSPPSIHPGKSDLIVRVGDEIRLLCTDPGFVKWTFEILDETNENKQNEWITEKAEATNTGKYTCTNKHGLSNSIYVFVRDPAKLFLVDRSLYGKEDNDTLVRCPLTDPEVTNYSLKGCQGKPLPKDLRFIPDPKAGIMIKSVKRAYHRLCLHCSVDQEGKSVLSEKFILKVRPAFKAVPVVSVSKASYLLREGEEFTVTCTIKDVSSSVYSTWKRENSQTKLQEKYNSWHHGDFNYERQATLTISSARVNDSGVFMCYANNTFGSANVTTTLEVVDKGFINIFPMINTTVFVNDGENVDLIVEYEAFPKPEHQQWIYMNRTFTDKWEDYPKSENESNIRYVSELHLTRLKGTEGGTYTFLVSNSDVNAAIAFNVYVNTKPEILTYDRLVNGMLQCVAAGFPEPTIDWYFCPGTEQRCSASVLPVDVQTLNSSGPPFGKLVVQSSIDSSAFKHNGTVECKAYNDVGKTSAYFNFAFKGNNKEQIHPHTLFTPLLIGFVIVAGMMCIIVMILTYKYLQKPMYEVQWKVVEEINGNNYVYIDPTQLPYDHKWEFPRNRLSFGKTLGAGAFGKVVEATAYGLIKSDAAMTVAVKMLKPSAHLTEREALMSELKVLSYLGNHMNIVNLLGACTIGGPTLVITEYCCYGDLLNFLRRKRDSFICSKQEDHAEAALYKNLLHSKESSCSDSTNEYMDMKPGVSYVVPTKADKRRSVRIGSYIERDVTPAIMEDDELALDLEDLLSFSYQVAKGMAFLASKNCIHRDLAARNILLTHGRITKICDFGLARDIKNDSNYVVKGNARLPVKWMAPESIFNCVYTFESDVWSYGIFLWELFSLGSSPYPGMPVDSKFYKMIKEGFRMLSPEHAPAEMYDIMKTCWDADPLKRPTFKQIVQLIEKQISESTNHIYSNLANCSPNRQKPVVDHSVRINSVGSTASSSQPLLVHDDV
Chain of Platelet-derived growth factor receptor beta (P09619 whole entry): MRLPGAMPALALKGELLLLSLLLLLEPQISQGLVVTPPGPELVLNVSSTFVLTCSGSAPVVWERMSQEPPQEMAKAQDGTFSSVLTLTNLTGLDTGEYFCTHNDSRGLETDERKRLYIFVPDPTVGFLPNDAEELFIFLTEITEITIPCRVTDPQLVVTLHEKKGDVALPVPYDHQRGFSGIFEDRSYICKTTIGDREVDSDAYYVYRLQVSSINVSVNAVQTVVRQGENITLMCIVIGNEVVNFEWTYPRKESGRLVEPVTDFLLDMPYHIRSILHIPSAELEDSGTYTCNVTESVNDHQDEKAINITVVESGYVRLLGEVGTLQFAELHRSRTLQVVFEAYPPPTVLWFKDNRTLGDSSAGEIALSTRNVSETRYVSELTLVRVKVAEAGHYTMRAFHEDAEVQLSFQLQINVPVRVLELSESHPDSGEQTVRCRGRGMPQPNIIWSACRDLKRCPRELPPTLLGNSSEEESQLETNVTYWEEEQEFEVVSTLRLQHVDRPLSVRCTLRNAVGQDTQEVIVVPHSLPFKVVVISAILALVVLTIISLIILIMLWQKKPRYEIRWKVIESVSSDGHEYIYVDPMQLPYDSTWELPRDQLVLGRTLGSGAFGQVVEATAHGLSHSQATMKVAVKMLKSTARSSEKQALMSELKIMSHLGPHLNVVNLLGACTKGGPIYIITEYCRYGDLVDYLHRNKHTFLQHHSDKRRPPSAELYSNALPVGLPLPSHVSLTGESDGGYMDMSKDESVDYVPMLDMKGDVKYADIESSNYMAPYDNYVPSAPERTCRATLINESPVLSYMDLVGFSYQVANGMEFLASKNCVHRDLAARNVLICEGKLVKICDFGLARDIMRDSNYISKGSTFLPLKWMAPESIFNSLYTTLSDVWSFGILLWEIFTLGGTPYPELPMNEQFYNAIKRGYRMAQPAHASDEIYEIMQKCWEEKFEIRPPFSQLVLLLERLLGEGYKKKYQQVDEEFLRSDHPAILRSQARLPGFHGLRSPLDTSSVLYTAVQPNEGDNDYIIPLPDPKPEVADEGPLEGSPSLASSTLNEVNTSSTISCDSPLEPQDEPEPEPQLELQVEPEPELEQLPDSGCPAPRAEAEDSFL
Chain of Vascular endothelial growth factor receptor 3 (P35916 whole entry): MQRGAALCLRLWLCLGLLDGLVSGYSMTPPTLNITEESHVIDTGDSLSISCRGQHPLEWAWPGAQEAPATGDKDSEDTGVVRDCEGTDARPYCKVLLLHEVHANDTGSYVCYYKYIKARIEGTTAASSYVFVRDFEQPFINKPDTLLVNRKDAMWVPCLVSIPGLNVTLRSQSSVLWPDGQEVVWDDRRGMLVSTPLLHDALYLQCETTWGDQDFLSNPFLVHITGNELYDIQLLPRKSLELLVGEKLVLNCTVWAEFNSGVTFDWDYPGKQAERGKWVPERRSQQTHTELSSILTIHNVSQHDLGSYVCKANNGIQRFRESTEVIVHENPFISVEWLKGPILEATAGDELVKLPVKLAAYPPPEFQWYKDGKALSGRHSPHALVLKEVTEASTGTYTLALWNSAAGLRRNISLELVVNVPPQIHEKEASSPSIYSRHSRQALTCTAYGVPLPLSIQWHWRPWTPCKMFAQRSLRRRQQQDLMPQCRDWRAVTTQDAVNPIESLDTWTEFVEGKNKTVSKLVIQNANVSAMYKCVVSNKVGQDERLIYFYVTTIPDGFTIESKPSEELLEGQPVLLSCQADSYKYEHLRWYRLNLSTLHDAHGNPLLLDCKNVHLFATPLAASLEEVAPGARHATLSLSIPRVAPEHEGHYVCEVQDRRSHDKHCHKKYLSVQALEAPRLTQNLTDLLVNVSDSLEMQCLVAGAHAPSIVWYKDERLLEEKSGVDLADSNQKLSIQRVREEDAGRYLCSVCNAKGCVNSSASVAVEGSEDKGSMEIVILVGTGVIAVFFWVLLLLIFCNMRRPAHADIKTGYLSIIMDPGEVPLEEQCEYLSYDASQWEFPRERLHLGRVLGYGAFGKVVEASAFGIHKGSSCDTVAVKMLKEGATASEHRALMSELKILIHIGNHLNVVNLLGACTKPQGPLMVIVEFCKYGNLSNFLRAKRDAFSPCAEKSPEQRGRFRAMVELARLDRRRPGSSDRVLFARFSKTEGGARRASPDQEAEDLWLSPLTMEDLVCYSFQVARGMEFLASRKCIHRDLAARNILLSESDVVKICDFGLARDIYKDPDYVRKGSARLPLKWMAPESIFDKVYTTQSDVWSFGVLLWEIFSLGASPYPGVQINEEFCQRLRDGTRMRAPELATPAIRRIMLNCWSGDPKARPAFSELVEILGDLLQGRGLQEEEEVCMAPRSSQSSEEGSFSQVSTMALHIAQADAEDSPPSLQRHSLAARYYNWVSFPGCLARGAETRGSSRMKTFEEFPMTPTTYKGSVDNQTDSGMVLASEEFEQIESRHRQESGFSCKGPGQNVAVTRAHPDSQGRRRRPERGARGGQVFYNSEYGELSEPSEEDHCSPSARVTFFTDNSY

As to `Cc1c2ccc(N(C)c3ccnc(Nc4ccc(C(=O)Nc5ccccc5N)cc4)n3)cc2nn1C`, the concentration for half-maximal inhibition (IC50) in series [1] stood at 3.74 µM; in series [3], 1.07 µM; in [5], 0.046 µM; in series [6], 1.82 µM; in series [8] it was 1.52 µM; in series [9], 4.6 µM. Besides, the IC50 came out at 0.088 µM in series [10] and 0.125 µM in series [12]. The inhibition in series [2] came to 100%. In addition, the inhibition entry in series [4] was “Active”. In addition, the clearance in series [7] is 14.6 mL/min/kg. This compound also gave an MRT last in [11] of 1.13 h.

As a reminder, the IC50 is the point on the concentration scale where inhibition reaches its midpoint. Read a high IC50 as a need for much substance. A word on the inhibition: it is the relative decrease from the control value, in per cent. By clearance is commonly meant a measure of how efficiently the substance is removed, as volume per time. A lower clearance goes with inefficient removal. In general, MRT last refers to a mean duration of stay, worked out from the concentration-time curve.
